Experimental data taken from ChEMBL document CHEMBL2177069, “Novel peptidomimetic compounds containing redox active chalcogens and quinones as potential anticancer agents” (Eur J Med Chem, 2012).

Columns and labels:
SR = experiment: Cytotoxicity against human SR cells; assay type: functional
DU-145 = experiment: Cytotoxicity against human DU145 cells; assay type: functional
Saccharomyces cerevisiae [1] = experiment: Growth inhibition of COX17-deficient Saccharomyces cerevisiae YLL009C mutant at 20 ug/disc after 24 to 48 hrs by agar diffusion assay; assay type: functional; conditions: read-out: DIZ
Summary of the method: (§1)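 S. cerevisiae deletion mutants or wild type grown on YPD, seeded into liquid agar medium at an optical density of 0.1. 6 mm paper discs soaked with methanolic compound solution were placed on the plates and incubated at 30 °C. Growth was checked after 1 and 2 days, and the inhibition zone diameter was recorded in mm.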

Saccharomyces cerevisiae [2] = experiment: Growth inhibition of RCK1-deficient Saccharomyces cerevisiae YGL158W mutant at 20 ug/disc after 24 to 48 hrs by agar diffusion assay; assay type: functional; conditions: read-out: DIZ; summary of the method: as §1
Saccharomyces cerevisiae [3] = experiment: Growth inhibition of GTT2-deficient Saccharomyces cerevisiae YLL060C mutant at 20 ug/disc after 24 to 48 hrs by agar diffusion assay; assay type: functional; conditions: read-out: DIZ; summary of the method: as §1
Saccharomyces cerevisiae [4] = experiment: Growth inhibition of WSC4-deficient Saccharomyces cerevisiae YHL028W mutant at 20 ug/disc 24 to 48 hrs by agar diffusion assay; assay type: functional; conditions: read-out: DIZ; summary of the method: as §1
Saccharomyces cerevisiae [5] = experiment: Growth inhibition of SOD1-deficient Saccharomyces cerevisiae YJR104C mutant at 20 ug/disc after 24 to 48 hrs by agar diffusion assay; assay type: functional; conditions: read-out: DIZ; summary of the method: as §1
Saccharomyces cerevisiae [6] = experiment: Growth inhibition of wild type Saccharomyces cerevisiae BY4741 at 20 ug/disc after 24 to 48 hrs by agar diffusion assay; assay type: functional; conditions: read-out: DIZ; summary of the method: as §1
HUVEC = experiment: Cytotoxicity against human HUVEC cells after 24 hrs by MTT assay; assay type: cell-based
Summary of the method: (§2)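 MTT assay. Cells were seeded at 50,000 cells/mL in medium with 10% fetal calf serum and grown for two days at 37 °C, 10% CO2. Serial dilutions of compound were then added for 24 h. MTT was added (final 0.5 mg/mL) for 2 h, and the formazan was pelleted, washed, dissolved in isopropanol with 0.4% HCl and read at 590 nm. IC50 is the concentration giving 50% of untreated-control absorbance, taken from dose-response curves; mean of two parallel experiments.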

A498 [7] = experiment: Cytotoxicity against human A498 cells after 24 hrs by MTT assay; assay type: functional, cell-based; conditions: A498, 24 h; summary of the method: as §2
MCF7 = experiment: Cytotoxicity against human MCF7 cells after 24 hrs by MTT assay; assay type: functional, cell-based; conditions: MCF7, 24 h; summary of the method: as §2
MDA-MB-468 = experiment: Cytotoxicity against human MDA-MB-468 cells; assay type: functional
T47D = experiment: Cytotoxicity against human T47D cells; assay type: functional
BT-549 = experiment: Cytotoxicity against human BT549 cells; assay type: functional
MDA-MB-231 = experiment: Cytotoxicity against human MDA-MB-231 cells; assay type: functional
Hs-578T = experiment: Cytotoxicity against human Hs578T cells; assay type: functional
UO-31 = experiment: Cytotoxicity against human UO31 cells; assay type: functional
SN12C = experiment: Cytotoxicity against human SN12C cells; assay type: functional
A498 [8] = experiment: Cytotoxicity against human A498 cells; assay type: functional
[9] = Cytotoxicity against human 786-O cells; assay type: functional
SK-OV-3 = experiment: Cytotoxicity against human SKOV3 cells; assay type: functional
OVCAR-8 = experiment: Cytotoxicity against human OVCAR8 cells; assay type: functional
OVCAR-4 = experiment: Cytotoxicity against human OVCAR4 cells; assay type: functional
OVCAR-5 = experiment: Cytotoxicity against human OVCAR5 cells; assay type: functional
SK-MEL-5 = experiment: Cytotoxicity against human SK-MEL-5 cells; assay type: functional
SK-MEL-28 = experiment: Cytotoxicity against human SK-MEL-28 cells; assay type: functional
SK-MEL-2 = experiment: Cytotoxicity against human SK-MEL-2 cells; assay type: functional
MDA-MB-435 = experiment: Cytotoxicity against human MDA-MB-435 cells; assay type: functional
M14 = experiment: Cytotoxicity against human M14 cells; assay type: functional
U-251 = experiment: Cytotoxicity against human U251 cells; assay type: functional
SNB-75 = experiment: Cytotoxicity against human SNB75 cells; assay type: functional
SNB-19 = experiment: Cytotoxicity against human SNB19 cells; assay type: functional
SF-295 = experiment: Cytotoxicity against human SF295 cells; assay type: functional
HCT-15 = experiment: Cytotoxicity against human HCT15 cells; assay type: functional
HCC 2998 = experiment: Cytotoxicity against human HCC2998 cells; assay type: functional
NCI-H460 = experiment: Cytotoxicity against human NCI-H460 cells; assay type: functional
NCI-H322M = experiment: Cytotoxicity against human NCI-H322M cells; assay type: functional
A549 = experiment: Cytotoxicity against human A549 cells; assay type: functional
EKVX = experiment: Cytotoxicity against human EKVX cells; assay type: functional
HOP-62 = experiment: Cytotoxicity against human HOP62 cells; assay type: functional
MOLT-4 = experiment: Cytotoxicity against human MOLT4 cells; assay type: functional

CC1=C([Se]CC(OC(=O)[C@@H](CO)NC(=O)OC(C)(C)C)C(=O)NC(C)(C)C)C(=O)c2ccccc2C1=O (stereo partly specified)
GI50 (SR): 0.741 µM | LC50 (SR): > 100 µM | GI50 (DU-145): 1.91 µM | LC50 (DU-145): 6.03 µM | TGI (DU-145; read-out: pTGI (converted)): 3.39 µM | zone of inhibition at 20 µg/disc (Saccharomyces cerevisiae [1]): 13 mm | zone of inhibition at 20 µg/disc (Saccharomyces cerevisiae [2]): 18 mm | zone of inhibition at 20 µg/disc (Saccharomyces cerevisiae [3]): 21 mm | zone of inhibition at 20 µg/disc (Saccharomyces cerevisiae [4]): 19 mm | zone of inhibition at 20 µg/disc (Saccharomyces cerevisiae [5]): 22 mm | zone of inhibition at 20 µg/disc (Saccharomyces cerevisiae [6]): 0 mm | IC50 (HUVEC): 3 µM | IC50 (A498 [7]): 5 µM | IC50 (MCF7): 3 µM | GI50 (MDA-MB-468): 0.759 µM | LC50 (MDA-MB-468): 5.89 µM | TGI (MDA-MB-468; read-out: pTGI (converted)): 2.29 µM | GI50 (T47D): 0.331 µM | LC50 (T47D): 8.91 µM | TGI (T47D; read-out: pTGI (converted)): 1.07 µM | GI50 (BT-549): 1.58 µM | LC50 (BT-549): 5.37 µM | TGI (BT-549; read-out: pTGI (converted)): 2.95 µM | GI50 (MDA-MB-231): 1.62 µM | LC50 (MDA-MB-231): 6.03 µM | TGI (MDA-MB-231; read-out: pTGI (converted)): 3.16 µM | GI50 (Hs-578T): 2.82 µM | LC50 (Hs-578T): > 100 µM | GI50 (UO-31): 1.45 µM | LC50 (UO-31): 6.03 µM | TGI (UO-31; read-out: pTGI (converted)): 2.95 µM | GI50 (SN12C): 1.86 µM | LC50 (SN12C): 6.31 µM | TGI (SN12C; read-out: pTGI (converted)): 3.39 µM | GI50 (A498 [8]): 3.63 µM | LC50 (50% lethal concentration) (A498 [8]): 39.8 µM | TGI (A498 [8]; read-out: pTGI (converted)): 15.1 µM | GI50 ([9]; 786-0): 1.95 µM | LC50 ([9]; 786-0): 5.89 µM | TGI ([9]; 786-0, read-out: pTGI (converted)): 3.39 µM | GI50 (SK-OV-3): 1.26 µM | LC50 (SK-OV-3): 5.13 µM | TGI (SK-OV-3; read-out: pTGI (converted)): 2.57 µM | GI50 (OVCAR-8): 1.86 µM | TGI (OVCAR-8; read-out: pTGI (converted)): 3.55 µM | GI50 (OVCAR-4): 1.23 µM | LC50 (OVCAR-4): 5.01 µM | TGI (OVCAR-4; read-out: pTGI (converted)): 2.51 µM | GI50 (OVCAR-5): 2.09 µM | LC50 (OVCAR-5): 6.61 µM | TGI (OVCAR-5; read-out: pTGI (converted)): 3.72 µM | GI50 (SK-MEL-5): 1.58 µM | LC50 (SK-MEL-5): 5.5 µM | TGI (SK-MEL-5; read-out: pTGI (converted)): 2.95 µM | GI50 (SK-MEL-28): 2.04 µM | LC50 (SK-MEL-28): 6.17 µM | TGI (SK-MEL-28; read-out: pTGI (converted)): 3.55 µM | GI50 (SK-MEL-2): 2.19 µM | LC50 (SK-MEL-2): 9.55 µM | TGI (SK-MEL-2; read-out: pTGI (converted)): 4.57 µM | GI50 (MDA-MB-435): 2 µM | LC50 (MDA-MB-435): 8.32 µM | TGI (MDA-MB-435; read-out: pTGI (converted)): 4.07 µM | GI50 (M14): 1.66 µM | LC50 (M14): 5.62 µM | TGI (M14; read-out: pTGI (converted)): 3.02 µM | GI50 (U-251): 0.977 µM | LC50 (U-251): 6.61 µM | TGI (U-251; read-out: pTGI (converted)): 2.57 µM | GI50 (SNB-75): 1.29 µM | LC50 (SNB-75): 5.13 µM | TGI (SNB-75; read-out: pTGI (converted)): 2.57 µM | GI50 (SNB-19): 0.661 µM | LC50 (SNB-19): 4.9 µM | TGI (SNB-19; read-out: pTGI (converted)): 2 µM | GI50 (SF-295): 0.316 µM | LC50 (SF-295): 22.4 µM | TGI (SF-295; read-out: pTGI (converted)): 1.05 µM | GI50 (HCT-15): 2 µM | LC50 (HCT-15): 7.94 µM | TGI (HCT-15; read-out: pTGI (converted)): 3.98 µM | GI50 (HCC 2998): 1.82 µM | LC50 (HCC 2998): 5.75 µM | TGI (HCC 2998; read-out: pTGI (converted)): 3.24 µM | GI50 (NCI-H460): 0.457 µM | LC50 (NCI-H460): 7.41 µM | TGI (NCI-H460; read-out: pTGI (converted)): 1.78 µM | GI50 (NCI-H322M): 0.447 µM | LC50 (NCI-H322M): 32.4 µM | TGI (NCI-H322M; read-out: pTGI (converted)): 3.72 µM | GI50 (A549): 1.82 µM | LC50 (A549): 89.1 µM | TGI (A549; read-out: pTGI (converted)): 9.33 µM | GI50 (EKVX): 1.78 µM | LC50 (EKVX): 7.76 µM | TGI (EKVX; read-out: pTGI (converted)): 3.72 µM | GI50 (HOP-62): 0.525 µM | LC50 (HOP-62): 4.37 µM | TGI (HOP-62; read-out: pTGI (converted)): 1.86 µM | GI50 (MOLT-4): 0.447 µM | LC50 (MOLT-4): > 100 µM
